pEC50: −log10 of the molar value.
What was measured:
[1] = MRT (0 to infinity) in overnight fasted CD-1 mouse total plasma at 50 mg/kg, po by HPLC analysis; type: ADME, organism-based
Procedure, shortened: (§1)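 Overnight-fasted 7-9 week male CD-1 mice, food returned 4 h post-dose, given 50 mg/kg by oral gavage (5 mg/mL in 30% SBE-β-CD); plasma and brain (homogenized in MeOH/15 mM PBS) quenched with ACN internal-standard mix, HPLC; free levels calculated from mouse plasma and brain protein binding; mean ± SEM, 3 mice per time point.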

[2] = MRT (0 to infinity) in overnight fasted CD-1 mouse total brain at 50 mg/kg, po by HPLC analysis; type: ADME, organism-based; procedure, shortened: as §1
[3] = Plasma protein binding in human assessed as bound fraction at 2 uM incubated for 120 mins by equilibrium dialysis method; type: ADME, cell-free; conditions: read-out: PPB (converted)
[4] = Plasma protein binding in mouse assessed as bound fraction at 2 uM measured after 120 mins by equilibrium dialysis method; type: ADME, cell-free; conditions: read-out: PPB (converted)
[5] = Activation of Mitofusin in MFN2 deficient mouse MEF cells assessed as mitochondria elongation
[6] = Volume of distribution at steady state in CD-1 mouse at 10 mg/kg, iv administered as single dose by HPLC analysis; type: ADME, organism-based; conditions: in vivo, read-out: Vdss
Procedure, shortened: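 Single 10 mg/kg IV dose of enantiomeric mixture in 10%DMSO/90%(30%HP-b-CD) to 7-9 week male CD-1 mice; plasma collected over time, proteins precipitated with ACN containing warfarin internal standard, analysed by HPLC; non-compartmental analysis; mean ± SEM, 3 mice per condition.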

[7] = Tmax in non-fasted CD-1 mouse spinal cord at 50 mg/kg, po by HPLC analysis; type: ADME, organism-based
Procedure, shortened: (§2)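 Oral gavage 50 mg/kg (5 mg/mL in 10%DMSO/90%(30%HP-b-CD)) to non-fasted 7-9 week male CD-1 mice; brain, spinal cord and sciatic nerve homogenized in water, diluted in control mouse plasma, ACN precipitation with warfarin internal standard, HPLC; non-compartmental time-concentration analysis; 3 mice per condition.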

[8] = Tmax in non-fasted CD-1 mouse brain at 50 mg/kg, po by HPLC analysis; type: ADME, organism-based; procedure, shortened: as §2
[9] = Tmax in non-fasted CD-1 mouse left sciatic nerve at 50 mg/kg, po by HPLC analysis; type: ADME, organism-based; procedure, shortened: as §2
[10] = Tmax in non-fasted CD-1 mouse right sciatic nerve at 50 mg/kg, po by HPLC analysis; type: ADME, organism-based; procedure, shortened: as §2

Structure (SMILES): O=C(CCCCCc1ccccc1)N[C@H]1CC[C@H](O)CC1
- MRT inf [1]: 60.6 min
- MRT inf [2]: 57.5 min

Structure (SMILES): O=C(N[C@H]1CC[C@H](O)CC1)C1CCC(CCCc2ccccc2)C1 (some centres not stated)
- fraction unbound at 2 h, 2 µM [3]: 0.0075
- fraction unbound at 2 h, 2 µM [4]: 0.012
- pEC50 [5]: 7.82

Structure (SMILES): O=C(N[C@H]1CC[C@H](O)CC1)C1CC1CCCc1ccccc1 (some centres not stated)
- Vd [6]: 0.6 L/kg

Structure (SMILES): O=C(N[C@H]1CC[C@H](O)CC1)[C@@H]1C[C@H]1CCCc1ccccc1
- MRT inf [1]: 115 min
- Tmax [7]: 30 min
- Tmax [8]: 30 min
- Tmax [9]: 30 min
- Tmax [10]: 30 min
- MRT inf [2]: 119 min

Source: ChEMBL document CHEMBL5034022, “Pharmacophore-Based Design of Phenyl-[hydroxycyclohexyl] Cycloalkyl-Carboxamide Mitofusin Activators with Improved Neuronal Activity” (J Med Chem, 2021)
